Measurements reported in ChEMBL document CHEMBL4834436, “Discovery of the S1P2 Antagonist GLPG2938 (1-[2-Ethoxy-6-(trifluoromethyl)-4-pyridyl]-3-[[5-methyl-6-[1-methyl-3-(trifluoromethyl)pyrazol-4-yl]pyridazin-3-yl]methyl]urea), a Preclinical Candidate for the Treatment of Idiopathic Pulmonary Fibrosis” (J Med Chem, 2021).

Legend:
[1] = biological target: T1, Sphingosine 1-phosphate receptor 2 (Homo sapiens, UniProt O95136); assay: Agonist activity at human S1P2 receptor expressed in CHO cells assessed as calcium flux measured for 3 mins by fluorescence assay; assay type: functional, cell-based; conditions: read-out: IC50 (the source's name)
Procedure, shortened: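 CHO cells stably overexpressing human S1P2, seeded overnight at 37 °C/5% CO2, washed and starved 1 h in F-12 with 0.1% fatty-acid-free BSA, loaded with Fluo 8 dye with 5 mM probenecid. Compound added, fluorescence read 3 min; max/baseline ratio normalized to vehicle and S1P EC100. 10-point 1/3 dilutions from 23.3 μM final; EC50 derived; geometric mean of ≥2 runs.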

[2] = biological target: T1, Sphingosine 1-phosphate receptor 2; assay: Antagonist activity at recombinant human S1P2 receptor expressed in CHO cells assessed as EC80 S1P-induced activation incubated for 4 hrs in presence of [35S]GTPgammaS by Topcount reader; assay type: functional, cell-based
Procedure, shortened: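 Membranes from stable lines overexpressing recombinant human S1P2, preincubated with PVT-WGA SPA beads, mixed with compound serial dilutions, [35S]GTPγS and S1P at EC80. Incubated 4 h at room temperature, centrifuged, scintillation counted. Antagonist mode; IC50 as geometric mean of ≥2 runs.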

[3] = biological target: T1, Sphingosine 1-phosphate receptor 2; assay: Antagonist activity at human S1P2 receptor expressed in CHO cells assessed as EC80 S1P-induced calcium flux measured for 3 mins by fluorescence assay; assay type: functional, cell-based
Procedure, shortened: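 Same dye-loaded, starved human S1P2-CHO cells; after agonist readout, 15 min at 37 °C, then stimulated with S1P at EC80, fluorescence read 3 min. Max/baseline ratio normalized to vehicle and S1P EC80. 10-point 1/3 dilutions from 20 μM final; IC50 derived; geometric mean of ≥2 runs.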

[4] = Intrinsic clearance unbound in human liver microsomes at 1 uM […] by LC-MS/MS analysis; assay type: ADME, Microsome
[5] = Intrinsic clearance unbound in mouse liver microsomes at 1 uM […] by LC-MS/MS analysis; assay type: ADME, Microsome
[6] = biological target: T1, Sphingosine 1-phosphate receptor 2; assay: Antagonist activity at recombinant human S1P2 receptor in HFL1 cells assessed as inhibition of EC80 S1P-induced IL8 release incubated for 16 to 24 hrs in presence of 2% HSA by ELISA; assay type: functional, cell-based
Procedure, shortened: (§1)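 HFL-1 lung fibroblasts seeded in 96- or 384-well plates, then medium replaced by starvation medium with 1% heat-inactivated FBS, ±1.95% HSA (2% HSA condition), 16–24 h. 10-point 1/3 dilutions, 30 μM top final, 1 h, then S1P at EC80 (without HSA: 1 μM 96-well or 0.5 μM 384-well; with HSA: 5 or 2 μM).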

[7] = biological target: T1, Sphingosine 1-phosphate receptor 2; assay: Antagonist activity at recombinant human S1P2 receptor in HFL1 cells assessed as inhibition of EC80 S1P-induced IL8 release incubated for 16 to 24 hrs in absence of HSA by ELISA; assay type: functional, cell-based; procedure, shortened: as §1
[8] = biological target: T1, Sphingosine 1-phosphate receptor 2; assay: Antagonist activity at recombinant human S1P2 receptor in HFL1 cells assessed as inhibition of EC80 S1P-induced IL8 release measured as unbound concentration incubated for 16 to 24 hrs in presence of 2% HSA by ELISA; assay type: functional, cell-based; conditions: filed as antagonist, time 16-24 hrs
Procedure, shortened: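 IL8 IC50 from the 2% HSA condition converted to free IC50 = IC50 × fu,medium, where fu,medium is estimated from human plasma protein binding fraction unbound and the serum percentage used in the assay.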

[9] = biological target: T1, Sphingosine 1-phosphate receptor 2; assay: Displacement of radio labeled-SIP from human recombinant S1P2 receptor expressed in CHO cell membranes […] by radioligand based competition binding assay; design: species or system Membrane

T1 sequence (O95136 whole entry): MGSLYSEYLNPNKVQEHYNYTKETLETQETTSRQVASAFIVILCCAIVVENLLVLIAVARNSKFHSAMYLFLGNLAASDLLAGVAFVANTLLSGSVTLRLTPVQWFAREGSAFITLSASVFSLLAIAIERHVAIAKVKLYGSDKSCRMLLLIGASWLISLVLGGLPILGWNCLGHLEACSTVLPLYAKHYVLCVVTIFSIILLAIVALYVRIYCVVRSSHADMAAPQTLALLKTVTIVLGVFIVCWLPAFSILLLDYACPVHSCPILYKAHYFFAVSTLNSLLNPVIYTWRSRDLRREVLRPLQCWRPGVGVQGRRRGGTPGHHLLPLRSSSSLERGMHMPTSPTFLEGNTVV

EC50 [1] [µM]	IC50 [2] [µM]	IC50 [3] [µM]	CL free [4] [mL/min/kg]	CL free [5] [mL/min/kg]	IC50 [6] [µM]	IC50 [7] [nM]	fIC50 [8] [nM]	IC50 ([2]; cho)	IC50 [9] [µM]	Structure (SMILES)
> 23	6.2	1.3								Cc1cc(NNC(=O)Nc2cc(Cl)nc(Cl)c2)nc(-c2ccc(F)cc2)c1
	640	412	< 23.3	317	3.22	640				COCCOc1cc(NC(=O)NCc2cc(C)c(-c3cn(C)nc3C(F)(F)F)nn2)cc(Cl)n1
	24	7.1	< 35	< 163	0.017	24	0.19			CCOc1nc(C#N)cc(NC(=O)NCc2cc(C)c(-c3cn(C)nc3C(F)(F)F)nn2)c1C
		> 19		3770				Not Active		Cc1cc(CNC(=O)Cc2ccc(Cl)c(Cl)c2)ncc1-c1cn(C)nc1C
	> 11000	> 6.61	31.7	< 76.7	> 10	> 11000				Cc1cc(CNC(=O)Nc2cc(OCC(O)CO)nc(C(F)(F)F)c2)nnc1-c1cn(C)nc1C(F)(F)F (stereo unspecified)
	> 100	> 19		85		> 100				Cc1cc(CNC(=O)c2cc(Cl)nc(Cl)c2)ncc1-c1cn(C)nc1C
> 23	9.3	4								Cc1cc(NNC(=O)Nc2cc(Cl)nc(Cl)c2)ncc1-c1ccn(C)n1
	35	11	< 28.3	< 105	0.067	35	3			CCOc1cc(NC(=O)NCc2cc(C)c(-c3cn(C)nc3C(F)(F)F)nn2)cc(C#N)n1
	1.3	0.89		633		1.3				Cc1cc(CNC(=O)c2cc3c(Cl)nc(Cl)cc3[nH]2)ncc1-c1cn(C)nc1C
> 23		> 6.6								Cc1cc(C#N)nc(NNC(=O)Nc2cc(Cl)nc(Cl)c2)c1
	704	348	< 23.3	102	0.81	704	87			Cc1cc(CNC(=O)Nc2cc(OCCO)nc(C(F)(F)F)c2)nnc1-c1cn(C)nc1C(F)(F)F
	26	8.7	< 25	250	0.049	26	0.55			CCOc1nc(C)cc(NC(=O)NCc2cc(C)c(-c3cn(C)nc3C(F)(F)F)nn2)c1Cl
> 23		4.5								Cc1cc(NNC(=O)Nc2cc(Cl)nc(Cl)c2)nc(C(=O)NC2CC2)c1
> 23	2.1	0.76							0.3	CCOC(=O)c1cc(C)cc(NNC(=O)Nc2cc(Cl)nc(Cl)c2)n1
> 23	31	> 6.6								Cc1cc(CO)nc(NNC(=O)Nc2cc(Cl)nc(Cl)c2)c1
	> 10000	2140	23.3	< 90		> 10000				Cc1cc(CNC(=O)Nc2cc(OCCN(C)C)nc(C(F)(F)F)c2)nnc1-c1cn(C)nc1C(F)(F)F
	0.77	0.3		200		0.77				Cc1cc(CNC(=O)Nc2cc(Cl)nc(Cl)c2)ncc1-c1cn(C)nc1C
	105	0.016	125	500		105				CCOc1cc(NC(=O)NCc2cc(C)c(N3CC(C)OC(C)C3)cn2)cc(Cl)n1 (stereo unspecified)

EC50 [1] [µM]	IC50 [2] [µM]	IC50 [3] [µM]	CL free [4] [mL/min/kg]	CL free [5] [mL/min/kg]	IC50 [6] [µM]	IC50 [7] [nM]	fIC50 [8] [nM]	IC50 ([2]; cho)	IC50 [9] [µM]	Structure (SMILES)
> 23	0.8	> 1.4							0.19	Cc1cc(NNC(=O)Nc2cc(Cl)nc(Cl)c2)ncc1-c1cn(C)nc1C
> 23		> 19								Cc1cc(NNC(=O)Nc2cc(Cl)nc(Cl)c2)nc(C(=O)N(C)C)c1
	0.43	0.009		2580		0.43				Cc1cc(CNc2nc3cc(Cl)c(Cl)cc3[nH]2)ncc1-c1cn(C)nc1C
	55	0.012	267	867		55				CCOc1cc(NC(=O)NCc2cc(C)c(Nc3cn(C)nc3C)cn2)cc(C(F)(F)F)n1
> 23	3.4	2.6							1.2	Cc1cc(NNC(=O)Nc2cc(Cl)nc(Cl)c2)ncc1-c1cnn(C)c1
	36	7.2	< 50	< 167	0.071	36	1.3			Cc1cc(CNC(=O)Nc2cc(Cl)nc(OCC(F)F)c2)nnc1-c1cn(C)nc1C(F)(F)F
	242	54	< 15	< 58.3	0.194	242	15			CCOc1cc(NC(=O)NCc2cc(C)c(-c3cn(C)nc3C(F)(F)F)nn2)cc(C)n1
> 23	7	6								Cc1cc(NNC(=O)Nc2cc(Cl)nc(Cl)c2)ncc1C#N
> 23	3.1	> 2.1								Cc1cc(NNC(=O)Nc2cc(Cl)nc(Cl)c2)nc(-c2cnn(C)c2)c1
	169	84		91.7	0.256	160	5.4			Cc1cc(CNC(=O)Nc2cc(C(F)(F)F)nc(OCCO)c2C)nnc1-c1cn(C)nc1C(F)(F)F
	0.61	0.11		> 783		0.61				Cc1cc(CNC(=O)c2cc3c(Cl)cc(Cl)cc3[nH]2)ncc1-c1cn(C)nc1C
	> 20000	> 20		2270	> 30	> 20000				CCOc1nc(C)cc(NC(=O)NCc2cc(C)c(-c3cn(C)nc3C(F)(F)F)nn2)c1C#N
> 23	5.3	3.6								Cc1cc(NNC(=O)Nc2cc(Cl)nc(Cl)c2)ncc1N(C)C
	2.25	0.033		1370		2.25				CCOc1nc(Cl)cc2nc(NCc3cc(C)c(-c4cn(C)nc4C)cn3)[nH]c12
> 23		> 20								Cc1cc(NNC(=O)Nc2cc(Cl)nc(Cl)c2)nc(C(=O)N(C)C2CC2)c1
	0.3	0.16		2650		0.3				Cc1cc(CNC(=O)Nc2cc(Cl)cc(Cl)c2)ncc1-c1cn(C)nc1C
4.7	0.32	0.04		700		0.032				CCOc1cc(NC(=O)NCc2cc(C)c(-c3cn(C)nc3C)cn2)cc(Cl)n1
	15	8.8	< 127	< 533	0.032	15	0.16			CCOc1nc(Cl)cc(NC(=O)NCc2cc(C)c(-c3cn(C)nc3C(F)(F)F)nn2)c1C
